Measurements taken from paper PMC12077508 (Science Advances, 2025).

What was measured:
OR5K1 = target: T1, OR5K1 (Homo sapiens, UniProt Q8NHB7); experiment: cAMPr fluorescence imaging in transfected HEK293T cells; assay type: cell-based
T1 sequence (Q8NHB7 1-308): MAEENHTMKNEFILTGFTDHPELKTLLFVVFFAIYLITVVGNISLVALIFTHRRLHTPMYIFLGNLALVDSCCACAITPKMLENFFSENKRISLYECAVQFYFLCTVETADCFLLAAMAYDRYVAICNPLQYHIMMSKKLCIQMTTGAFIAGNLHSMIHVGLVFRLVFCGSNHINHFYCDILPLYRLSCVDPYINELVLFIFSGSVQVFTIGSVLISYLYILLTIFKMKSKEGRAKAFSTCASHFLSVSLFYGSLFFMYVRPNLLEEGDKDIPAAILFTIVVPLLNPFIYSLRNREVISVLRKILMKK
Summary of the method: (§1)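 HEK293T cells stably expressing the cpGFP-based cAMP sensor cAMPr, on collagen-coated glass dishes, transfected with Rho-tagged receptor (N-terminal 20 residues of bovine rhodopsin) plus RTP1S. Each odorant concentration was tested in a separate experiment, with or without fibronectin, and curves were fitted for EC50 and Hill coefficient.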

OR8D1 = target: T2, OR8D1 (Homo sapiens, UniProt Q8WZ84); experiment: cAMPr fluorescence imaging in transfected HEK293T cells; assay type: cell-based
T2 sequence (Q8WZ84 1-308): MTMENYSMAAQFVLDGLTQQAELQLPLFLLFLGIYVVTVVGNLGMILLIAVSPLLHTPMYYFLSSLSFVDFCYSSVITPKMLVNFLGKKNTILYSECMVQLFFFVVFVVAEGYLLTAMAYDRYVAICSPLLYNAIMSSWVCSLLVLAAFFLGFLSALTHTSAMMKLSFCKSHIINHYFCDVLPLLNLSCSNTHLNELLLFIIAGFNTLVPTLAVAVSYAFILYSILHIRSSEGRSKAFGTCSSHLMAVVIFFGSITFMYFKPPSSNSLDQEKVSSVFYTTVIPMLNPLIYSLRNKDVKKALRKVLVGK

Olfr73 (mOR-EG) = target: T3, Olfr73 (mOR-EG) (Mus musculus, UniProt Q920P2); experiment: as above; assay type: cell-based
T3 sequence (Q920P2 1-313): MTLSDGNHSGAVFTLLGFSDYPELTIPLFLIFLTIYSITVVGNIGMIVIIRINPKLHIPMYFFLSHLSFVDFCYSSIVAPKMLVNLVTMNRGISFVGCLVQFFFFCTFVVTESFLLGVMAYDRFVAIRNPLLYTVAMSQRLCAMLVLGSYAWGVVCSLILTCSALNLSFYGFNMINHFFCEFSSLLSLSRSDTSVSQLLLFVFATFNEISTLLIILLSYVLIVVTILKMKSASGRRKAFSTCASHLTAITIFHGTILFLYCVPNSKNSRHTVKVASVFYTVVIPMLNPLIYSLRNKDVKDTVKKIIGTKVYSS

OR51E1 = target: T4, OR51E1 (Homo sapiens, UniProt Q8TCB6); experiment: cAMPr fluorescence imaging in transfected HEK293T cells; assay type: cell-based
T4 sequence (Q8TCB6 1-318): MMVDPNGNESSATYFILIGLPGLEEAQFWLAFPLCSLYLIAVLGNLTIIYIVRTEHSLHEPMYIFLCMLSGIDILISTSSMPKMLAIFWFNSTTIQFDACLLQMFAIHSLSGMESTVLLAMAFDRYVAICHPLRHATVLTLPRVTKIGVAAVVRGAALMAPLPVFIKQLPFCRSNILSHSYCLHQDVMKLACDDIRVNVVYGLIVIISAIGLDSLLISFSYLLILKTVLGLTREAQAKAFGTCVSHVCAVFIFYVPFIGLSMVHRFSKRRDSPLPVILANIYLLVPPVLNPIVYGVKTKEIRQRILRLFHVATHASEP
Summary of the method: as §1

OR5P3 = target: T5, OR5P3 (Homo sapiens, UniProt Q8WZ94); experiment: as above; assay type: cell-based
T5 sequence (Q8WZ94 1-311): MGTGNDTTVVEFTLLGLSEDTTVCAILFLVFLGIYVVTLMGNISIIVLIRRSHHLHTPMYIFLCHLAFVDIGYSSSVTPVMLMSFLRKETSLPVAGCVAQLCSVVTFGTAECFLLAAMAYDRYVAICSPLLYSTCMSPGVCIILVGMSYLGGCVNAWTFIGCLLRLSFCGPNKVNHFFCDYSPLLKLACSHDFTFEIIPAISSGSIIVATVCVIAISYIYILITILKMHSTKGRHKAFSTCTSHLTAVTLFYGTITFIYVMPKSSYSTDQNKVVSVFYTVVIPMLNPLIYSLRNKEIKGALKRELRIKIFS
Summary of the method: as §1

OR5AN1 = target: T6, OR5AN1 (Homo sapiens, UniProt Q8NGI8); experiment: cAMPr fluorescence imaging in transfected HEK293T cells; assay type: cell-based
T6 sequence (Q8NGI8 1-311): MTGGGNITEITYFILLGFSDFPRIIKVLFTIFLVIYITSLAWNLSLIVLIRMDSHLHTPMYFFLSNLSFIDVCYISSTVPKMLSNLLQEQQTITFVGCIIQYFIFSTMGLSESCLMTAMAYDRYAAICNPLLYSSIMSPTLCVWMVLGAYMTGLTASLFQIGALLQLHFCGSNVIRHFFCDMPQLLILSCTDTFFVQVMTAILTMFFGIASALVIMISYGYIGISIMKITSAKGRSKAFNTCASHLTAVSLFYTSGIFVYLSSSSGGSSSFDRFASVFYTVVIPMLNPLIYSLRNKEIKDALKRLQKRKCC

OR2W1 = target: T7, OR2W1 (Homo sapiens, UniProt Q9Y3N9); experiment: as above; assay type: cell-based
T7 sequence (Q9Y3N9 1-320): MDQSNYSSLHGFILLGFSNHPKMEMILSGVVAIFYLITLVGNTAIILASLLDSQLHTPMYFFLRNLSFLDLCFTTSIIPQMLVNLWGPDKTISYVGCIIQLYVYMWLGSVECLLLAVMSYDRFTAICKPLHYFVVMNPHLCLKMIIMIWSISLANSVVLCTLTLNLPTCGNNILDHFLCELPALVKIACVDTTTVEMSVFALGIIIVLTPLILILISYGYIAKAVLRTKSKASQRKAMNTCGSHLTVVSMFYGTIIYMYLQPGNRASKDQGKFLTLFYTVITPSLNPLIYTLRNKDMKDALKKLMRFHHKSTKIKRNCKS

OR1D2; OR1D1 (Table 2) = OR1D2; OR1D1 (Table 2) (Homo sapiens, UniProt P34982); experiment: cell-based
OR2J2 = target: T8, OR2J2 (Homo sapiens, UniProt O76002); experiment: cAMPr fluorescence imaging in transfected HEK293T cells; assay type: cell-based
T8 sequence (O76002 1-312): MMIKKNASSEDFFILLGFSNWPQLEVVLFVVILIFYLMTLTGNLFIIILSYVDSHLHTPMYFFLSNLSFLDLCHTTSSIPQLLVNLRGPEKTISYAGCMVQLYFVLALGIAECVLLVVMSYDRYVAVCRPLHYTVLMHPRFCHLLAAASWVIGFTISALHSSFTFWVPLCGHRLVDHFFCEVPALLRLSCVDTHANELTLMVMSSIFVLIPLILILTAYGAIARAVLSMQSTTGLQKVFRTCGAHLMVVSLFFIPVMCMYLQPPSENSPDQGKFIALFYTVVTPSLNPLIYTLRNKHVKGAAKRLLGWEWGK
Summary of the method: as §1

Chain of OR1D2; OR1D1 (Table 2) (P34982 whole entry): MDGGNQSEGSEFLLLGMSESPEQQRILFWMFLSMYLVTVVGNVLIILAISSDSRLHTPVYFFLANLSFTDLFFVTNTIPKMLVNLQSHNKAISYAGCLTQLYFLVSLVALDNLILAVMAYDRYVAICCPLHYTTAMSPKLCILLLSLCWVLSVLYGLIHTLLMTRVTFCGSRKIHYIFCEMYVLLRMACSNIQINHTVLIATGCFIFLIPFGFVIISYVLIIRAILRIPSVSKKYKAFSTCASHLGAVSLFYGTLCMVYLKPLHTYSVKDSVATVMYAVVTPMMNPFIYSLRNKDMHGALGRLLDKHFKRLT

For `Cc1nccnc1C` [2,3-dimethyl pyrazine], which EC50 (OR5K1) is on record?
The EC50 was 12000 µM.

Which EC50 (OR8D1) does the source give for `CC1=C(O)C(=O)CC1` [cyclotene] here?
Its EC50 is 1100 µM.

For `C=CCc1ccc(O)c(OC)c1` [eugenol], which EC50 (Olfr73 (mOR-EG)) is on record?
Its EC50 is 154 µM.

How did the EC50 (OR51E1) turn out when `CC(C)CC(=O)O` [isovaleric acid] was run?
Its EC50 is 840 µM.

Which EC50 (OR5P3) does the source give for `COC(=O)c1ccccc1N` [methyl anthranilate] here?
The EC50 was 2200 µM.

For `CC1CCCCCCCCCCCCC(=O)C1` (centres unmarked) [muscone], which EC50 (OR5AN1) is on record?
The EC50 was 290 µM.

Which EC50 (OR2W1) does the source give for `CCCCCOC(C)=O` [pentyl acetate] here?
The EC50 was 44 µM.

For `CC1=C(O)C(=O)OC1C` (centres unmarked) [sotolon], which EC50 (OR8D1) is on record?
The EC50 was 7.7 µM.

Which EC50 (OR2W1) does the source give for `OCCc1ccccc1` [β-phenylethyl alcohol] here?
Its EC50 is 1500 µM.

`CCCCCCCC1CCC(=O)O1` (centres unmarked) [γ-undecalactone] was tested. Which EC50 (OR1D2; OR1D1 (Table 2)) did it give?
The EC50 was 150 µM.

And the EC50 (OR2J2)?
Its EC50 is 250 µM.
